Data published in the EternaBench riboswitch data.

Tested on: MS2 coat protein
Test: apparent Kd, MS2 coat protein; higher = weaker binding; RNA-MaP array; FMN 200 µM where present
Method in brief: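 Stalled E. coli RNA polymerase transcribed each design on Illumina sequencing-chip clusters. The clusters were titrated with SNAP-549-labelled MS2 coat protein, starting at 0.7 or 1.5 nM and doubling up to 3 µM, first without ligand and then with constant ligand, in 100 mM Tris-HCl pH 7.5, 80 mM KCl, 4 mM MgCl2, BSA, DTT, yeast tRNA and Tween-20. Green signal was normalised to red-channel RNA signal and to the control-cluster median Fmax. The apparent Kd is the median of filtered binding-curve fits made for each cluster.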

[1] = designed as: OFF switch for flavin mononucleotide, no ligand
[2] = ligand present: flavin mononucleotide, designed as: OFF switch for flavin mononucleotide
[3] = designed as: ON switch for flavin mononucleotide, no ligand
[4] = ligand present: flavin mononucleotide, designed as: ON switch for flavin mononucleotide

Sequence | apparent Kd [1] [nM] | apparent Kd [2] [nM] | apparent Kd [3] [nM] | apparent Kd [4] [nM]
AAAUAGGCAGGAUAUACAUGAAAAUUAAAAAAAAAAAAAAAACAUGAGGAUCACCCAUGUAGAAGGGUCAAAAA | 97.5 | 92.9 |  | 
AUGGUGACGUAGAAGGGUGACAUGAGGAUCACCCAUGUGCCGAUAUUUCUCGAGAUAUGUCGGCCACAGGAUAUACGUACCAUC |  |  | 39.3 | 83.3
AUCAGCUCGUCAGGAUAUACGUCACUGCUUCGGCAGUGUGGUAAGAUUACAUGAGGAUCACCCAUGUAGAAGGGACGAGCUGAU | 6 | 8.61 |  | 
AGUGUCAUCGAGAAGGCCUCAACAUGAGGAUCACCCAUGUUGGAAUAUGGGAGGAUAUCGAUGAUACAGCUACGUUUCGUAGCA |  |  | 10.2 | 5.04
AGGUAAGAGUUAAUUGUGACGGUGAGAAGGCAAAAGGUUGUGAUUAACAUGAGGAUCACCCAUGUUGAGGAUAUCACCACCUUC | 6.95 | 8.81 |  | 
AGCUGUGGCCGAGGAUAUCUAUCUCAAAUAACCGAAAUAUAAUCGGACAUGAGGAUCACCCAUGUAGAGAAGGCGGUCUCAGCA | 14.5 | 26.1 |  | 
CCUCCAUCAUGAGGAUAUGGCACCUUAUUGGUGCCAGAAGGCAUGUCUUUUGACAUGAGGAUCACCCAUGUAAUAAAUUGGAGG |  |  | 1280 | 127
CCGGAUUAGGAGGAUAUAGGAGUCGAUAGACACCUAGAAGGCCUAACAUGAGGAUCACCCAUGUGUCCUACCGG | 21.9 | 90.8 |  | 
GUCAAGUGAGGAUAUGAUUGUACAGCAGACUAGCGUCUGCAUCAGAAGGCACAUGAGGAUCACCCAUGUUUGUC | 20.6 | 17.1 |  | 
AAAACACAUGAGGAUCACCCAUGUAUCUGGACCAUAGGAUAUCCGCACCCACUAGGGCGUGGAGAAGGGUGAGCCC |  |  | 170 | 194
AGUUCCUCCGCAGGAUAUGUGCUCUUUACCACAUGAGGAUCACCCAUGUCAGCCUACACGGCGAGACAGAAGGGUGGUGGUGCC |  |  | 96 | 157
GGAUGACAAAGUCAUCCAAUACGACAUGAGGAUCACCCAUGUUAGGAUAUGCUACUCAAAGAGUAGCAGAAGGACAUGUGCCUU | 23.7 | 33.4 |  | 
GCUGCAUAGGCAGGAUAUGCAAUAAUUCGAAUAAAAUUUAACGAAUUAACAUGAGGAUCACCCAUGUAGAAGGGCCUGUGCAGU | 5.49 | 4.69 |  | 
GCGUAAUAGGUGUAGCUAGUCGUUCAAGAAGGGUGAAGAACAUGAGGAUCACCCAUGUGGUCUAUACAGGAUAUUGAUAUACGC |  |  |  | 66.6
UGUUGUAUUACAGGAUAUCUAUUAUAUUUAUUUAGAGAAGGGUAUUCACAUGAGGAUCACCCAUGUAUAUACGAGGAAGUUGUG |  |  | 49.6 | 55.1
GCUCUAUGCUAGAAGGCGUGAAACAUGAGGAUCACCCAUGUCAAAGACGUGAGGAUAUAGCAUAGAGCAAAAGUGCGAAAGCAC |  |  | 5.49 | 5.29
UACUUACGAGGAUAUCGAUUGUGGUACAUGAGGAUCACCCAUGUAUGUGAUAUUGUAUUUCGAGAAGGCGUUCAGU | 25.8 | 21.7 |  | 
UGAACUAUGUAGAAGGCCCUCAUUAAUAUGAAGGGAGGAUAUACAUGAGGAUCACCCAUGUGAAGAGCAAGAGGGUUUAACAGA | 89.1 | 479 |  | 
CACAAUCUAUCUGAGGAUAUCAUGAAAAAAACAUGAGGAUCACCCAUGUGCAGGAAAACUGCAUAUGAGAAGGCAGAUAGAUUGC |  |  | 613 | 29.1
AUCAGCUCGUCAGGAUAUACGUCACUGCGUCAGCAUUGUGGUAAGAUCACAUGAGGAUCACCCAUGUAGAAGGGACGAGCUGAU | 19.5 | 190 |  | 
CUUUUGUGAGGAUAUCUGGCUUCGAUCGUGAGAUCGAGGCUAGAGAAGGCACAUGAGGAUCACCCAUGUACCUC | 24.3 | 149 |  | 
UUGUUGUGUGGAGGAUAUACACUAAUUGUUAGCGUAGAAGGCCACAUGAGGAUCACCCAUGUCCGGGUUACUGCCUAAGGAGUG | 548 | 99.5 |  | 
GGUCUGAGAGGAUAUACAUGAAAAAAAAAAGUAAGAUCCCUACAUGAGGAUCACCCAUGUAGAAGGCUCUGAUA | 33.8 | 33.9 |  | 
GCCGGAUUUGUGAGGAUAUACCUAUGGAUACAUAGGUAGAAGGCACAUGAGGAUCACCCAUGUACCUCACCGGC | 16.7 | 69.2 |  | 
UGAUAGGACAGAGGAUAUACGUGCUGGUGAUACUAGCAAAGUAUCGUGACAUGAGGAUCACCCAUGUAGAAGGCUGUCCUAUCU | 81.1 | 27.3 |  | 
GGGUACAUCGGAGGAUAUCAUGUAAAUACAUGAGGAUCACCCAUGUCGAUGGAGACAUCGGAGAUGGAGAAGGCCGAUGUACCG |  |  | 538 | 102
GACUCGAAUGUAGGAUAUGCUGAGGAAUACUCAGCAGAAGGACAUGAGGAUCACCCAUGUAAAUGAGUGAAUAAUAAACGAGUC | 1410 | 197 |  | 
AAAUCACAUGAGGAUCACCCAUGUGAGGAUAUGAUACUAUGUACUUCGGUACAUAGUAUCAGAAGGCAUAUGGA | 23 | 35.9 |  | 

Sequence | apparent Kd [1] [nM] | apparent Kd [2] [nM] | apparent Kd [3] [nM] | apparent Kd [4] [nM]
GCUUUAGUAUCACAUGUAUUACAUGAGGAUCACCCAUGUUACUAGGAUAUGUAUUAGAAUUUACAACAGAAGGAGUAAGAAUGU | 7.49 | 8.93 |  | 
CUAUGCGGAAUAGGAUAUUCGAUCAUGAGGAUAGAAGAAGGGUUACAUGAGGAUCACCCAUGUAUGCACAUGAGGAUCCCUUAG | 221 | 243 |  | 
UUUAUAUAGUAAGGAUAUGUAUUAUUUUUUUCAACAGAAGGUACUGACAUGAGGAUCACCCAUGUUUUAGUGUGGGCAUGUAGU | 384 | 450 |  | 
UUGCGCUGUCGAGAGGAUAUGCGGUGUUGGACAUGAGGAUCACCCAUGUUAGCGAUAGCUUUACGGUAGAAGGCUCUUCAGCUGC |  |  | 138 | 56.9
CUAAAACAUGAGGAUCACCCAUGUCAACAAAGUCGAGGAUAUGGGCAAAUAAAAUAAGAACCAGAAGGCGAAUAAC |  |  | 409 | 36.2
UCGCUGCGAGGAUAUACAUGAGGAUCACCCAUGUACGGGUCCGGGUCUUUGUCGAUUGGUAGAAGGCGCAGUGA | 61.1 | 397 |  | 
CCUCUGUAAGGAUAUACGGAGACGGCUGGAAUCAGUGGAAAGUAGAAGGUACAUGAGGAUCACCCAUGUGAGAC | 21.1 | 66.2 |  | 
AGAAACUACGAGAAGGACAUAUGGUACUUCAGUUACAUGAGGAUCACCCAUGUAGGAUAUCGUAGUUUCAGGAUCGUGAGAUCA | 22 | 169 |  | 
GCCUAUGUGGAGGAUAUCGACUUCGAAAGAAGUCGAGAAGGCCACACAUGAGGAUCACCCAUGUGAUGCCAGGC | 122 | 86 |  | 
AAGAAACAUGAGGAUCACCCAUGUAAGAUAAACACAGGAUAUGCGAAAAGAAACAAAGAAGCAGAAGGGUGAAGAA |  |  | 68.2 | 19.7
CGCCUCAGUUCAGGAUAUGUAUGGGUCUAACGAACAGAAGGGAACAUGAGGAUCACCCAUGUAAAUAGGGCCAAAGGCUAGAUC | 41.7 | 175 |  | 
CAAAUCUGAGGAUAUCGAUUUUUGUACAUGAGGAUCACCCAUGUCCUUUUUAUUAAAUCCCGAGAAGGCAGUGUAU | 27.1 | 31.2 |  | 
UUAAACGGAGGAUAUACAUUUUUUUUAUUAUCCUCAUUAAAACAUGAGGAUCACCCAUGUAGAAGGCCGAAAUU | 79.6 | 292 |  | 
CGGGUCUGAGGAUAUCCAUCUUCAUACAUGAGGAUCACCCAUGUUUACCUUUGGGUUUCUGGAGAAGGCAGUUUUC | 48.3 | 73 |  | 
UAUAUAUAGUAAGGAUAUGUAUAUAUUUUAGAAACAGAAGGUACUGACAUGAGGAUCACCCAUGUUUUAGUGUGGGCAUGUAGA | 69.2 | 89.7 |  | 
GUGAACGGAGGAUAUAUAUGGGCAGCAUACGCUGCAGCUUCACAUGAGGAUCACCCAUGUAGAAGGCUGUACAC | 7.64 | 23.9 |  | 
AGAGAUACGCUCGUCGGACACCGACAUGAGGAUCACCCAUGUAGAAGGCGAUGCGCAACUCGCAUUGAGGAUAUAUAAUGCAGC | 6 | 5.74 |  | 
AACGAAGAGGAGAAGGGUGAUGGGUCCUCAUGACCCGGAGGGCCGCGGCACAGGAUAUCCAUGUCACAUGAGGAUCACCCAUGU |  |  | 123 | 18.5
GUCCUUUCUGAGGAUAUUAUUUUUUUCGAUUGAUAAGAAGGCAGUACAUGAGGAUCACCCAUGUGGGUUGUCUG | 26.8 | 28.3 |  | 
GCGUAUAUAUUAUUUAUUUAACAGUCAGAAGGUGAGAAGACGACAUGAGGAUCACCCAUGUUAUUCAAGGAUAUGAUAAUGCGC |  |  | 27.5 | 13.3
GCACGGUAAGUGAGGAUAUACCUCUGGAUACAGAGGUAGAAGGCACAUGAGGAUCACCCAUGUUCCAGCCGUGC | 17.9 | 74.8 |  | 
GUACGGGAGGAGAAGGGCUAGGAGGUCCAGCUUAUGUGUGUUGCAACAUGAGGAUCACCCAUGUAGCAGGAUAUCCUCUGUACA | 46.3 | 332 |  | 
UAUUAUCACGAAGGAUAUGCUUACAUGAGGAUCACCCAUGUAUGUAUAUUGAUCCAGAGUUUUGAGCAGAAGGUCGUGAGUAAA | 41.8 | 250 |  | 
UACAGACAUGAGGAUCACCCAUGUGAGGAUAUCGAUAACAAUAAAAUAAUAUAAACAACGAGAAGGCACAGCAU | 57.4 | 73 |  | 
UAUUUAUAAUAUUUUAACAUGAGGAUCACCCAUGUCGCUAGACAGGAUAUAUUUUAUUUUUUUAAGUAGAAGGGUCAUAUAUUU |  |  | 84 | 103
GGGAGUGGAGGGAAUAACAUGAGGAUCACCCAUGUAUGGGAGAGAAGGCAGGUCGGAGGGCGAUCUGAGGAUAUUUAGACUCUU |  |  | 8.99 | 8.08
UUACGUCCCGUUUACAUGAGGAUCACCCAUGUCGAAAGACAUGAGGAUAUGCUACCUAAUUGGUAGCAGAAGGCAUGGACGUCG |  |  | 306 | 312
